# In ChEMBL document CHEMBL3351592, “Marine spongian sesquiterpene phenols, dictyoceratin-C and smenospondiol, display hypoxia-selective growth inhibition against cancer cells” (2014):
# Calls of active or inactive are those of the source. The rule behind the calls is not given here.
# How the values were obtained:
# [1] = test system: DU-145; test: Antiproliferative activity against human DU145 cells assessed as growth inhibition under hypoxic condition at 1 to 30 uM after 24 hrs by MTT assay; format: functional, cell-based
# [2] = test system: DU-145; test: Antiproliferative activity against human DU145 cells assessed as growth inhibition under hypoxic condition at 30 uM after 24 hrs by MTT assay; format: functional, cell-based
# How it was run: (§1)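 DU145 cells in RPMI 1640 with 10% heat-inactivated FBS, seeded at 1×10^4 cells/well, settled 4 h at 37 °C in 5% CO2. Then held 12 h either normoxic or hypoxic (94% N2, 5% CO2, 1% O2). Compound added and incubated a further 24 h under the same condition. Read by MTT; inhibition expressed as % of parallel negative controls. Mean ± SD of 3 experiments in triplicate.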
# [3] = test system: DU-145; test: Antiproliferative activity against human DU145 cells assessed as growth inhibition under normoxic condition at 30 uM after 24 hrs by MTT assay; format: functional, cell-based; how it was run: as §1
# [4] = test system: DU-145; test: Antiproliferative activity against human DU145 cells assessed as growth inhibition under hypoxic condition after 24 hrs by MTT assay; format: functional, cell-based; how it was run: as §1
# [5] = test system: DU-145; test: Antiproliferative activity against human DU145 cells assessed as maximal growth inhibition under hypoxic condition at 10 uM after 24 hrs by MTT assay; format: functional; conditions: DU-145, 24 h; how it was run: as §1
# [6] = test system: DU-145; test: Inhibition of hypoxia-induced accumulation of HIF-1alpha in human DU145 cells at 10 to 30 uM after 24 hrs by Western blotting analysis; format: functional, cell-based
# How it was run: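 DU145 cells at 40% confluence pre-incubated 12 h normoxic (5% CO2, 37 °C) or hypoxic (94% N2, 5% CO2, 1% O2). Then treated 24 h under the same condition. Cells rinsed in ice-cold PBS and lysed in Tris-HCl pH 7.5 buffer with EDTA, PMSF, NaF, vanadate, SDS and protease/phosphatase inhibitors. Lysates run on SDS-PAGE and blotted with anti-HIF-1α and anti-β-actin. ECL detection.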
# [7] = test system: DU-145; test: Inhibition of hypoxia-induced of VEGF production in human DU145 cells at 10 to 30 uM after 24 hrs by Western blotting analysis; format: functional, cell-based
# How it was run: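 DU145 cells at 40% confluence pre-incubated 12 h normoxic or hypoxic (1% O2), then treated 24 h. Medium incubated 12 h at 4 °C with anti-VEGF antibody, then with protein G agarose for 2 h at 4 °C. Beads washed 4 times in lysis buffer and boiled 5 min in SDS sample buffer. Run on SDS-PAGE, Western blotted, ECL detection.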
smiles,measurement,setting,value
C=C1CCC[C@H]2[C@](C)(CC3=C(O)C(=O)C=C(NCC(C)C)C3=O)[C@@H](C)CC[C@]12C,inhibition,[1],inactive
COC1=CC(=O)C(O)=C(C[C@@]2(C)CC[C@]3(C)C(C)=CCC[C@H]3[C@H]2C)C1=O,inhibition,[1],inactive
C=C1CCC[C@H]2[C@](C)(CC3=C(O)C(=O)C=C(NCC(C)C)C3=O)[C@@H](C)CC[C@@]12C,inhibition,[1],inactive
C=C1CCC[C@H]2[C@](C)(Cc3cc(C(=O)OC)ccc3O)[C@@H](C)CC[C@]12C,inhibition,[2],Active
same,inhibition,[3],Active
same,inhibition,[4],Dose-dependent effect
same,inhibition at 10 µM,[5],43%
same,inhibition,[6],Active
same,inhibition,[7],Active
C=C1CCC[C@H]2[C@](C)(Cc3cc(C(=O)OC)cc(O)c3O)[C@@H](C)CC[C@]12C,inhibition,[4],Dose-dependent effect
C=C1CCC[C@H]2[C@](C)(CC3=C(O)C(=O)C=C(NCCc4ccccc4)C3=O)[C@@H](C)CC[C@@]12C,inhibition,[1],inactive
CC1=CCC[C@H]2[C@@H](C)[C@@](C)(CC3=C(O)C(=O)C=C(N)C3=O)CC[C@]12C,inhibition,[1],inactive
same,inhibition,[6],inactive
same,inhibition,[7],inactive
C=C1CCC[C@H]2[C@](C)(CC3=C(O)C(=O)C=C(OC)C3=O)[C@@H](C)CC[C@]12C,inhibition,[1],inactive
